A selection: hits, their analogues and other compounds. The true share with any hit is near 1.7%.
IDE act: human IDE activators in live cells, primary screen, fluorescence polarization, HEK cells, FAbeta-B substrate; Insulin-degrading enzyme (Homo sapiens), P14735; FAbeta-B cleavage; 0% vehicle, 100% cell-free pure enzyme wells; activation, % at 5.96 µM; hit rate 0.073% among 340,000; AID 493087, 2011;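 active means activation above the mean of all tested compounds plus 3 SD, set per screening campaign, cut at about 17% in these data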
HNF4A DNA FP: change in binding of human HNF4A to DNA, primary screen, biochemical, fluorescence polarization, FITC-DNA; Hepatocyte nuclear factor 4-alpha (Homo sapiens), P41235; 1 h; activity change, % at 10 µM; hit rate 0.3% among 360,000; in the data active means activity change above about 30%, passing the limit was not always enough
TPT1 inh: Candida albicans TPT1 enzyme inhibitors, primary screen, biochemical, fluorescence polarization. tRNA 2'-phosphotransferase TPT1 (Candida albicans SC5314). recombinant caTPT1, FP RNA substrate dephosphorylation. inhibition, % at 5 µM. hit rate 0.81% among 300,000. AID 1962, 2009;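 active means inhibition above the mean of all tested compounds plus 3 SD, set per screening campaign, cut at about 24% in these data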;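 further: plate controls were DMSO alone for no effect and ferristatin control at 100 nM for full effect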
IDE cell inh: human IDE inhibitors in live cells, primary screen, fluorescence polarization, HEK cells, FAbetaB substrate. hit rate 0.41% among 320,000. Insulin-degrading enzyme (Homo sapiens), P14735. inhibition, % at 5.59 µM. FAbetaB cleavage;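 active means percent inhibition above the average of all tested compounds plus 3 SD, set per screening campaign, cut at about 16% in these data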;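 further: IDE supplied by intact live HEK cells; FP after avidin binding of uncleaved biotin substrate so inhibition keeps polarization high; 0% = DMSO wells and 100% = 60 µM reference IDE inhibitor Ii1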
CSN inh: inhibitors of CSN-mediated cullin deneddylation, primary screen, biochemical, fluorescence polarization, uHTS; Purified CSN, SCF-Nedd8-OG deneddylation; AID 651999, 2013; hit rate 0.38% among 360,000; inhibition, % at 12.5 µM;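 active means pattern-corrected inhibition above about 35%, with an unprinted fluorescence ratio check between 0.5 and 1.5, limit read from the data, passing the limit was not always enough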;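 further: 0% = enzyme with substrate and 100% = substrate without enzyme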
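Assay system: purified human Csn5 enzyme expressed in HEK293T cells; Input: 0.24 nM Csn5 enzyme, final concentration; Reagent: 10 nM SCFSkp2-Nedd8OG; Compound dosing: 12.5 µM single point; Times: reaction 90 min, room temperature; Technique: fluorescence polarization readout.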
Rpn11 block: Rpn11 (PSMD14) deubiquitinase inhibitors, primary screen, biochemical, fluorescence polarization, uHTS; 26S proteasome non-ATPase regulatory subunit 14 (Homo sapiens), O00487; human 26S proteasome, Ub4-pepOG fluorescence polarization; 20S core pre-blocked with epoxomicin; inhibition, % at 20 µM; hit rate 0.59% among 360,000;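 active means inhibition at 20 µM, scaled to each plate's controls, above about 33%, limit read from the data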
Rpn11 confirm: Rpn11 (PSMD14) deubiquitinase inhibitors, confirmation, biochemical, fluorescence polarization, single concentration; AID 602318, 2012; hit rate 29% among 1,900; purified human 26S proteasome, Ub4-pepOG fluorescence polarization; proteasome pretreated with epoxomicin; shares compounds with Rpn11 block; inhibition, % at 20 µM
MMP-2 inh: MMP-2 enzyme inhibition, confirmation, counter-screen for RPN11 inhibitor project, biochemical, fluorescence, single concentration. recombinant MMP-2, FRET peptide cleavage fluorescence. hit rate 4% among 1,900. shares compounds with Rpn11 block. AID 602330, 2012. inhibition, % at 20 µM;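 further: human MMP-2 activated beforehand with APMA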
Thrombin FP: bovine thrombin protease inhibition, confirmation, counter-screen for Rpn11 inhibitor project, biochemical, fluorescence polarization, single concentration; shares compounds with Rpn11 block; bovine thrombin cleavage of Ub4-pepOG; inhibition, % at 20 µM; hit rate 13% among 1,900;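 active means mean inhibition at least 40% at 20 µM, or signal 3 deviations below plate average, so some actives read negative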;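 further: plate controls were thrombin with DMSO for no effect and buffer wells lacking thrombin for full effect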
Target sequence (P00735 whole entry, looked up): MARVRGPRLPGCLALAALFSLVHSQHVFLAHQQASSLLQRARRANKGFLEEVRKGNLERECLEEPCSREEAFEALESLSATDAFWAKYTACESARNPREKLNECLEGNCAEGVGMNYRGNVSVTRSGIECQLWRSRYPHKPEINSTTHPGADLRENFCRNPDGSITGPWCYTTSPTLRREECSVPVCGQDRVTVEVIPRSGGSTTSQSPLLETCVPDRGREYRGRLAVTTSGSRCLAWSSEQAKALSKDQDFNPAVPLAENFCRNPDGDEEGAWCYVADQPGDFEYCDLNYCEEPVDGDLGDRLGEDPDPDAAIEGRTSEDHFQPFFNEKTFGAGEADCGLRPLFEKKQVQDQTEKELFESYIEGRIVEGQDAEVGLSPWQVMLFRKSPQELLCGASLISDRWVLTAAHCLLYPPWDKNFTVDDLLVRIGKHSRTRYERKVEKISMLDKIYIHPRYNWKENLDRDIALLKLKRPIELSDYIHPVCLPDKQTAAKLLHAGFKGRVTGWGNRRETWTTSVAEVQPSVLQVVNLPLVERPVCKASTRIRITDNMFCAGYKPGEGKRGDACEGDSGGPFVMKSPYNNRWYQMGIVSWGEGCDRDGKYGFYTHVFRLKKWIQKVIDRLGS
* marks the source's active call; other numbers are inactive results. Unless noted, no stated cut-off is given here; in the data, active means inhibition above about 40%; inactive means the rest.

Screening COc1ccc(N2CCN(C(=O)CSc3ncccc3-c3nc4ccccc4[nH]3)CC2)cc1 returned IDE act -6.3, HNF4A DNA FP 26.0, TPT1 inh 12.9, IDE cell inh 0.8, CSN inh 20.4, Rpn11 block 35.8*, Rpn11 confirm 8.2, MMP-2 inh 21.5 and Thrombin FP 12.2.
For COc1ccc(OCCSc2nnc(CCNC(=O)c3ccc(Cl)c(Cl)c3)n2C)cc1 the results were IDE act -6.7, HNF4A DNA FP -5.7, TPT1 inh -3.8, IDE cell inh 1.6, CSN inh 4.2 and Rpn11 block -60.7.
`COc1ccc(Cn2c(-c3ccco3)nc3c(c(=O)c4ccccc4n3C)c2=O)cc1` gave IDE act 8.9, HNF4A DNA FP -2.5, TPT1 inh -2.5, IDE cell inh 5.3, CSN inh 25.5, Rpn11 block active, Rpn11 confirm 31.3, MMP-2 inh 20.0 and Thrombin FP 41.5*.
`COc1cc(C2c3sc(=O)[nH]c3SC3C(=O)N(c4ccc(Br)cc4)C(=O)C32)ccc1O` (stereo not given) gave IDE act 2.5, HNF4A DNA FP -0.9, TPT1 inh -0.5, IDE cell inh 1.1, CSN inh 1.2 and Rpn11 block 4.8.
Screening O=[N+]([O-])c1ccc(O)c(/C=N/NC2=NS(=O)(=O)c3ccccc32)c1 returned IDE act -4.2, HNF4A DNA FP 15.3, TPT1 inh 3.4, IDE cell inh 1.7, CSN inh 8.2, Rpn11 block 49.0*, Rpn11 confirm 89.8*, MMP-2 inh 21.6 and Thrombin FP 30.4.
COc1cccc(N(C(=O)c2cccs2)c2nc3ccccc3s2)c1 was read as IDE act -0.7, HNF4A DNA FP 1.8, TPT1 inh -5.0, IDE cell inh 7.7, CSN inh 1.6, Rpn11 block 111.0*, Rpn11 confirm -15.3, MMP-2 inh 13.1 and Thrombin FP 14.0.
Screening CCOc1ccc(C2NC(=O)C(C#N)=C(S)N2c2ccc(C)cc2)cc1OC (stereo not given) returned IDE act 4.9, HNF4A DNA FP 30.6*, TPT1 inh 1.2, IDE cell inh -6.2, CSN inh 0.6, Rpn11 block 70.1*, Rpn11 confirm 5.3, MMP-2 inh 23.1 and Thrombin FP -3.2.
`Cc1cc(C(=O)NC2CC(C)(C)Cc3c2cnn3-c2cccc(F)c2)n(C)n1` (stereo not given) gave IDE act -0.9, HNF4A DNA FP -1.6, TPT1 inh -2.6, IDE cell inh -0.9, CSN inh -1.1 and Rpn11 block -11.1.
Screening O=[N+]([O-])c1cccc(C2CC(c3ccccc3)=NN2c2ccccc2)c1 (stereo not given) returned IDE act 4.7, HNF4A DNA FP -3.3, TPT1 inh -1.4, IDE cell inh 3.7, CSN inh -1.6 and Rpn11 block -0.7.
`COc1cccc(C2c3c(C)nn(-c4ccc([N+](=O)[O-])cc4)c3N=C3C(=O)Nc4ccccc4N32)c1` (stereo not given) gave IDE act 4.2, HNF4A DNA FP 56.9*, TPT1 inh -0.1, IDE cell inh 4.5, CSN inh 15.0, Rpn11 block 46.3*, Rpn11 confirm 4.7, MMP-2 inh 2.5 and Thrombin FP 12.8.
`CCC(C)C1/C=C\CC(NC(=O)OCC2c3ccccc3-c3ccccc32)CC(=O)N1Cc1ccccc1` (stereo not given) gave IDE act 0.6, HNF4A DNA FP -0.5, CSN inh -4.3 and Rpn11 block 3.9.
Screening COc1ccccc1NC(=O)C1CCCN1C(=O)Nc1ccc(F)cc1 (stereo not given) returned IDE act 1.7, HNF4A DNA FP -3.4, TPT1 inh 1.2, IDE cell inh 2.1, CSN inh 3.4 and Rpn11 block 1.0.
`COc1ccc(/C=c2\sc3nc(-c4ccccc4)c(-c4ccccc4)n3c2=O)cc1OC` gave IDE act -2.0, HNF4A DNA FP 3.8, TPT1 inh 18.0, IDE cell inh 2.7, CSN inh 5.4, Rpn11 block 140.4*, Rpn11 confirm -1.9, MMP-2 inh -22.3 and Thrombin FP -27.3.
For N#CCC(=O)N/N=C/c1ccccc1Cl the results were IDE act 1.9, HNF4A DNA FP 3.2, TPT1 inh -2.8, IDE cell inh 5.5, CSN inh -7.1, Rpn11 block 53.3*, Rpn11 confirm -14.8, MMP-2 inh 12.8 and Thrombin FP -12.7.
`Cc1ccc(CSc2cc(C)[nH]c(=O)n2)cc1` gave IDE act 1.1, HNF4A DNA FP 11.9, TPT1 inh 13.7, IDE cell inh 6.2, CSN inh 0.8, Rpn11 block 64.2*, Rpn11 confirm 28.1, MMP-2 inh -1.9 and Thrombin FP 19.1.
For CCCCc1ccc(-c2csc(/C(C#N)=C/c3ccc(C)o3)n2)cc1 the results were IDE act -3.1, HNF4A DNA FP 42.4*, TPT1 inh 11.0, IDE cell inh 1.3, CSN inh 40.8*, Rpn11 block 67.1*, Rpn11 confirm -10.0, MMP-2 inh -27.1 and Thrombin FP -21.1.
CC(=O)N1c2ccc(S(=O)(=O)N(C)CC(=O)NC(C)c3ccccc3)cc2CC1C (stereo not given) was read as IDE act 4.3, HNF4A DNA FP -1.3, TPT1 inh -1.9, IDE cell inh 2.0, CSN inh -0.4 and Rpn11 block -4.9.
COc1ccc(Cn2c(-c3ccc(OC)cc3)nc3c(c(=O)c4ccccc4n3C)c2=O)cc1 was read as TPT1 inh -1.9 and IDE cell inh -10.6.
Screening Cc1ccc2[nH]c(=O)c3cc(C(=O)NC(C)C)sc3c2c1 returned IDE act 1.6, HNF4A DNA FP 0.5, TPT1 inh -53.8, IDE cell inh 6.0, CSN inh 3.6 and Rpn11 block -5.9.
`N#Cc1ccccc1NC(=O)COC(=O)/C=C/c1cn(-c2ccccc2)nc1-c1ccc(Cl)cc1` gave IDE act -0.6, HNF4A DNA FP 1.6, CSN inh 8.8 and Rpn11 block -3.3.
Screening Cc1cc2c(c(=O)n1C1CC1)C(c1cccc(Cl)c1)C(C#N)=C(N)O2 (stereo not given) returned IDE act 2.9, HNF4A DNA FP 27.7, TPT1 inh -0.8, IDE cell inh 1.3, CSN inh 0.8, Rpn11 block active, Rpn11 confirm 7.8, MMP-2 inh -0.9 and Thrombin FP 7.0.

From PubChem BioAssay
